The test system of assay [1] is HCT-116. Kind of assay: Effect on RAD51 protein expression in human HCT116 cells at 1 to 2 after 24 hrs. It is filed as functional, cell-based. The essentials: (§1)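 HCT116 cells treated with ligand (DNA-damage proteins 24 h, apoptosis proteins 48 h), lysed in RIPA at 4 °C. 40 μg protein per lane resolved by SDS-PAGE, blotted to PVDF, probed with damage and apoptosis antibody panels; β-actin loading control; chemiluminescent detection.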

For assay [2], the target named is T1, RecQ-like DNA helicase BLM (Homo sapiens, UniProt P54132). Kind of assay: Inhibition of BLM in human HCT116 cells assessed as induction of HRR up-regulation at 1 uM after 24 hrs by GFP-based flow cytometry relative to untreated control. It is filed as cell-based. In a few lines: (§2)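 HCT116 cells (2×10^5) co-transfected with DR-GFP HRR reporter and I-SceI plasmid; 24 h later treated with 0–2 μM ligand (reference 0–50 μM); BLM siRNA knockdown where stated. GFP-positive cells counted by flow cytometry and normalised to untreated; triplicate, mean ± SD.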
On the technique in general: In flow cytometry, cells or beads pass a laser one at a time.

For assay [3], the system named is HCT-116. Briefly: Induction of apoptosis in human HCT116 cells assessed as up-regulation of ATR phosphorylation up to 2 uM after 24 hrs by Western blot analysis. (In general: A western blot detects proteins with antibodies after separation by electrophoresis.)
For assay [4], the system named is HCT-116. Kind of assay: Induction of apoptosis in human HCT116 cells assessed as apoptotic cells after 48 hrs by Hoechst/propidium iodide-staining based flow cytometry. It counts as functional, cell-based.
Assay [5] addresses T1, RecQ-like DNA helicase BLM. Briefly: Inhibition of 5'-biotin labeled duplex forked-DNA binding to BLM (unknown origin) assessed as increase in unbound DNA levels after 1 hr by ELISA. In a few lines: (§3)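 Biotinylated forked DNA (50 nM) immobilised on streptavidin plates overnight at 4 °C. BLM or mutant (100 nM final) premixed with serially halved ligand in 3% BSA blocking buffer, ≤1% DMSO, 1 h on ice. Applied to the blocked plate for 1 h at 37 °C. Bound BLM detected with anti-BLM and HRP secondary, TMB, A450; Hill fit.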
(ELISA stands for enzyme-linked immunosorbent assay.)

Assay [6] relates to RecQ-like DNA helicase BLM (Homo sapiens), P54132 [Y995A]. Briefly: Inhibition of His-tagged BLM Y995A mutant (unknown origin) binding to DNA assessed as effect on unbound DNA. In a few lines:
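Truncated His-tagged BLM (residues 642-1296) mutant expressed in E. coli BL21(DE3). ELISA with 5′-biotin forked DNA (50 nM) immobilized on streptavidin plates at 4 °C overnight. BLM at 100 nM final was premixed with half-diluted compound (≤1% DMSO) on ice for 1 h, then added at 37 °C for 1 h. Bound BLM was detected with anti-BLM/HRP-TMB at A450; curves were Hill-fitted.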

Assay [7] concerns HCT-116. Briefly: Induction of apoptosis in human HCT116 cells assessed as up-regulation of ATM phosphorylation up to 2 uM after 24 hrs by Western blot analysis.
Assay [8] addresses T1, RecQ-like DNA helicase BLM. Briefly: Inhibition of ATP hydrolysis activity of His-tagged BLM (unknown origin) expressed in Escherichia coli BL21 (DE3) at 1 to 10 uM.
Assay [9] has as its target T1, RecQ-like DNA helicase BLM. Kind of assay: Inhibition of BLM in human HCT116 cells assessed as induction of RAD51 recruitment to DSB sites on HRR at 0.5 to 1 uM after 48 hrs by ChIP assay. It is filed as cell-based. The essentials: (§4)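 HCT116 cells co-transfected with HRR(−) reporter DSB model (or chromosomal I-SceI DSBs) and I-SceI; after 24 h given 0–2 μM ligand for 24 h. Crosslinked in 1% formaldehyde, chromatin digested by micrococcal nuclease to 0.2–0.5 kb, IP with anti-BLM or anti-RAD51 (IgG control). qPCR at DSB sites, normalised to untreated; triplicate.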

The subject of assay [10] is HCT-116. Kind of assay: Induction of apoptosis in human HCT116 cells assessed as increase in cleaved caspase 3 expression at 2 uM after 48 hrs by Western blot analysis. It is filed as functional, cell-based. The essentials:
as §1

For assay [11], the system named is HCT-116. Kind of assay: Chemosensitization activity in human HCT116 cells assessed as RI-I-induced antiproliferative activity at 1.25 uM in presence of RI-I after 24 hrs by MTT assay. It is filed as functional, cell-based.
Assay [12] deals with T1, RecQ-like DNA helicase BLM. Briefly: Inhibition of BLM in human HCT116 cells assessed as induction of HRR up-regulation at 1 uM after 24 hrs in presence of siRNA by GFP-based flow cytometry. It counts as cell-based. The essentials:
as §2

In assay [13] the target is T2, DNA repair protein RAD51 homolog 1 (Homo sapiens) (UniProt Q06609).
T2 sequence (whole entry): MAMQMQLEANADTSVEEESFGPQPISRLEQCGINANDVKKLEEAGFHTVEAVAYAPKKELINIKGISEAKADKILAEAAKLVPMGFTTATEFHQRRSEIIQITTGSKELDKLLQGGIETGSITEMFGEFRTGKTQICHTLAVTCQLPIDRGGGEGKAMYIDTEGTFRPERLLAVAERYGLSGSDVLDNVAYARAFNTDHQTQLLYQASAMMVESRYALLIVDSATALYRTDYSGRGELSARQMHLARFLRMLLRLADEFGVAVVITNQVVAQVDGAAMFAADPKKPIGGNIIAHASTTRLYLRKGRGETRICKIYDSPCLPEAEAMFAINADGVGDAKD
Briefly: Induction of RAD51 (unknown origin) binding to ssDNA up to 1 uM […] by ELISA based DNA exchange activity assay. The essentials: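 Biotinylated duplex forked DNA (50 nM final) immobilised on streptavidin plates. BLM (10–1000 nM) preincubated 1 h at 37 °C with ligand series, then added with 250 nM RAD51 for 1 h at 37 °C, ELISA format. Bound RAD51 read at 450 nm as RAD51–ssDNA filament level.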

For assay [14], the system named is HCT-116. Briefly: Antiproliferative activity against human HCT116 cells after 24 hrs by MTT assay. It is filed as functional, cell-based. The conditions noted are these: in the assay text read “48 hrs” for “24 hrs”. The essentials: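 HCT116 cells (5×10^3/well) grown 24 h, then exposed to 0–50 μM test agent; for knockdown, cells pre-treated with 50 nM BLM siRNA for 24 h first.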

The target in assay [15] is T1, RecQ-like DNA helicase BLM. Briefly: Inhibition of BLM recruitment to DSB sites on chromosomes in human HCT116 cells at 0.5 to 1 uM after 48 hrs by ChIP assay. It is filed as cell-based. The essentials:
as §4

Assay [16] has as its system HCT-116. Briefly: Antiproliferative activity against human HCT116 cells up to 2 uM incubated up to 15 days by MTT assay. It counts as functional, cell-based.
For assay [17], the system named is RecQ-like DNA helicase BLM (Homo sapiens), P54132 [M1111A]. Briefly: Inhibition of His-tagged BLM M1111A mutant (unknown origin) binding to DNA assessed as effect on unbound DNA. The essentials:
as §3

The target of assay [18] is T1, RecQ-like DNA helicase BLM. Kind of assay: Inhibition of BLM in human HCT116 cells assessed as induction of RAD51 recruitment to DSB sites on chromosomes at 0.5 to 1 uM after 48 hrs by ChIP assay. It is filed as cell-based. The essentials: as §4
Assay [19] has as its system HCT-116. Kind of assay: Induction of apoptosis in human HCT116 cells assessed as up-regulation of CHK2 phosphorylation up to 2 uM after 24 hrs by Western blot analysis.
Assay [20] concerns HCT-116. Kind of assay: Induction of apoptosis in human HCT116 cells assessed as increase in cleaved caspase 7 expression at 2 uM after 48 hrs by Western blot analysis. It is filed as functional, cell-based. The essentials: as §1

For orientation: IC50 means the concentration at which inhibition is half-maximal.

Active and inactive are the calls of the source. No cut-off for these calls is given here.

T1 sequence (P54132 whole entry): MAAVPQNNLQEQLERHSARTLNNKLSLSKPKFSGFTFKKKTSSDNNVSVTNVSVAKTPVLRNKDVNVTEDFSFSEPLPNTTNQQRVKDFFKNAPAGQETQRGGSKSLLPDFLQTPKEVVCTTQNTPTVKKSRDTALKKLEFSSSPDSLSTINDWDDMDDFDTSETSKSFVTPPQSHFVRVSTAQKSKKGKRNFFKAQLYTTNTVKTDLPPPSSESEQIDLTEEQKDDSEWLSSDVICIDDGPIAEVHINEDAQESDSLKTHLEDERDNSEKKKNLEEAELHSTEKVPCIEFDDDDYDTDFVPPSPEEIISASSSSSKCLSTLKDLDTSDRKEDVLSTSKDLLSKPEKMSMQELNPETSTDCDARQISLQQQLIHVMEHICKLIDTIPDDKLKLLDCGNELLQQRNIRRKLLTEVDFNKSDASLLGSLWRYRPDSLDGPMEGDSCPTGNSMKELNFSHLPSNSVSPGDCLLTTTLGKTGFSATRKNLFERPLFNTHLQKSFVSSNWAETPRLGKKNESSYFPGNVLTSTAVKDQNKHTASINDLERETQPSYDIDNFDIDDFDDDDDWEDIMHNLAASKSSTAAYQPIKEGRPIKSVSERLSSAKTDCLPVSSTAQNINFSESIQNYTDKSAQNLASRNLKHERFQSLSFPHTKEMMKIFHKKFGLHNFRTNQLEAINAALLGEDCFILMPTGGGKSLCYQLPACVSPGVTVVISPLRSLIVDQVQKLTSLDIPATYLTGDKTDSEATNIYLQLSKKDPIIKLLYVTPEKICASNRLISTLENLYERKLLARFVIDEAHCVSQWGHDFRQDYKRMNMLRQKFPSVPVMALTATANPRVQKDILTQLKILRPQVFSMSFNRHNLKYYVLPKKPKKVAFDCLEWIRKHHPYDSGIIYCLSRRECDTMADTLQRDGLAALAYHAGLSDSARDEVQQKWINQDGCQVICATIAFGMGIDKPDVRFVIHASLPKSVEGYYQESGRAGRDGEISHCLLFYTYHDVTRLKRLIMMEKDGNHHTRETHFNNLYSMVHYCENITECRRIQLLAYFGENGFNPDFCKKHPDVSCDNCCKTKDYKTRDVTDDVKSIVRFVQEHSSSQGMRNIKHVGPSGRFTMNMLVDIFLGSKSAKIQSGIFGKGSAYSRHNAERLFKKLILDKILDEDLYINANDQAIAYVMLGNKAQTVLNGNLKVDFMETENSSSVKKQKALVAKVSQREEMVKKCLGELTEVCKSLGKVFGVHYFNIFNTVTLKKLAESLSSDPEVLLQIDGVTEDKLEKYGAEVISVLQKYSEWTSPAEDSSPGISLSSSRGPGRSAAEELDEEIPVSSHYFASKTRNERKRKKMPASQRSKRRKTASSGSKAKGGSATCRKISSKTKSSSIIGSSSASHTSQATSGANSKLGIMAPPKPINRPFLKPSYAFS
Sequence of RecQ-like DNA helicase BLM (Homo sapiens), P54132 [Y995A] (P54132 whole entry Y995A, the tested form may be a part): as the sequence (P54132 whole entry) above, with Y995A counted along it
Sequence of RecQ-like DNA helicase BLM (Homo sapiens), P54132 [M1111A] (P54132 whole entry M1111A): as the sequence (P54132 whole entry) above, with M1111A counted along it

Turning to `CCN(CC)CCCNc1cc2nc3n(c(=O)c2cc1F)CC/C3=C\c1ccc(C(C)C)cc1`, the result (with HCT-116 [1]; in [13]) was inactive. The fold change (FC) in [2] was less than 3. The result with HCT-116 [3], in the assay on HCT-116 [7], in the assay on HCT-116 [10], in the assay on HCT-116 [11], in the assay on HCT-116 [16] and with HCT-116 [20] was Active. Besides, the Activity entry with HCT-116 [4], in the assay with HCT-116 [14] and in the assay with HCT-116 [19] was “Dose-dependent effect” each time. Also, the IC50 in assay [5] was found to be 3.95 µM. Moreover, the inhibition result in assay [5] was “Dose-dependent effect”. Besides, the inhibition result in [6], in assay [8] and in [17] was “inactive” throughout. The inhibition entry in assay [9], in assay [12], in assay [15] and in assay [18] was “Active” each time.

These data come from ChEMBL document CHEMBL4316604, “Discovery of Isaindigotone Derivatives as Novel Bloom's Syndrome Protein (BLM) Helicase Inhibitors That Disrupt the BLM/DNA Interactions and Regulate the Homologous Recombination Repair” (J Med Chem, 2019).
